RGS4 pot: RGS4 potentiation or activation; 310,000 compounds, 0.92% hits; AID 463111; HEK293 M3R/inducible RGS4, carbachol calcium flux Fluo4; hits give low values; B-score at 10 µM;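 active = B-score of the integrated calcium signal more than 4 SD below the library mean, with starting fluorescence not abnormally high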;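 note: negative B-score means reduced calcium response which marks RGS4 activation or potentiation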
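Assay system: Inducible-RGS4 HEK293 cells carrying M3 receptor | Schedule: Compound preincubation 20 min at room temperature before agonist | Signal: Kinetic calcium fluorescence imaging with Fluo4-AM dye, 2 µM | Read-out basis: B score from integrated fluorescence ratio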
MrgX1 antagonist: human MrgX1 receptor antagonism, primary screen; Q96LB2; MRGX1-HEK293 calcium flux, Fluo-4, BAM8-22 antagonism; hits give low values; B-score at 10 µM; 310,000 compounds, 1.3% hits; AID 588676;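 active = calcium-response B-score plate-corrected more than 3 library SD below zero, starting fluorescence within 5 deviations, no agonist response on first addition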;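 note: peak minus trough fluorescence over baseline after final BAM8-22 challenge near maximal dose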
Target sequence (Q96LB2 whole entry, looked up): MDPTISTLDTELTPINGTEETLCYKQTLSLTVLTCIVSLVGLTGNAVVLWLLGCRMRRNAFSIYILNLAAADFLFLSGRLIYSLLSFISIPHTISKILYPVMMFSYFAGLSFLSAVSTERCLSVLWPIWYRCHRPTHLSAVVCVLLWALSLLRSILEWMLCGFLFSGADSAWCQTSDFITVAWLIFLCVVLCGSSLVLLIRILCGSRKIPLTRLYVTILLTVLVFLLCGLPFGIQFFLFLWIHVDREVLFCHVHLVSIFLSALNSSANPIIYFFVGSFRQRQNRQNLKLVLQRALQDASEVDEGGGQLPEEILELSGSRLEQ
MrgX1 ag: human MrgX1 receptor agonism, primary screen; 310,000 compounds, 0.44% hits; Q96LB2; MrgX1-HEK293 cells, Fluo-4 calcium fluorescence, agonist mode; hits give high values; B-score at 10 µM;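 active = calcium response B-score plate-corrected fluorescence ratio at least 3 library SD, with starting fluorescence B-score inside 5 SD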
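Material: MrgX1-expressing HEK293 cells / Dosing: compound as first of three additions / Incubation: overnight seeding, then 1 h dark dye loading / Signal: Fluo-4 NW calcium fluorescence / Evaluation: B-scored fluorescence response ratio / Benchmarks: positive and negative control wells on each plate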
RGS4 block: human RGS4 inhibition. P49798. HEK293 M3R/RGS4 inducible, Fluo-4 calcium flux; hits give high values; triggered by carbachol at its EC20. B-score at 10 µM. 310,000 compounds, 0.45% hits;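 active = B-score, a plate-corrected calcium signal, over three deviations above library mean, with baseline fluorescence within five deviations of library mean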;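 note: RGS4 expression induced by doxycycline in cells with stable M3 receptor; B-score is computed from the integrated fluorescence ratio over baseline after carbachol; higher B-score means a larger calcium signal and so more RGS4 inhibition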
Target sequence (P49798 whole entry, looked up): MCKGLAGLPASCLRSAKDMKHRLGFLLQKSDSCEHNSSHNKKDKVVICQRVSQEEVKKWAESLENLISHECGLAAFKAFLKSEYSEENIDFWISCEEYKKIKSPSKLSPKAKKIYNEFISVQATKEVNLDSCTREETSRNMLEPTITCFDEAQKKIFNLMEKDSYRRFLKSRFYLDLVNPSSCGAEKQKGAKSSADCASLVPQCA
MrgX1 allo act: allosterically activates human MrgX1 receptor signaling; B-score at 10 µM; 310,000 compounds, 0.63% hits; MrgX1-HEK293, Fluo-4 calcium flux, FDSS; hits give high values; AID 588675; Q96LB2;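 active = plate-corrected calcium response at least 3 library SD above typical, normal starting fluorescence, not activating the receptor alone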;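 note: compound read alongside a low EC10 to EC30 dose of BAM8-22 agonist; peak minus trough fluorescence over baseline measured at the second addition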
MrgX1 ant reconf: confirmation of human MrgX1 receptor antagonists; shares compounds with MrgX1 antagonist; MrgX1-HEK293, BAM8-22 calcium flux, Fluo-4; hits give low values; remaining BAM8-22 calcium response % of control (hits give low values), % at 10 µM; 2,300 compounds, 19% hits; AID 602420;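 active = remaining agonist calcium response no higher than 100% minus 3 SD of agonist-only control wells, with starting fluorescence near control levels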;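 note: agonist BAM8-22 given at a near maximal EC90 to ECmax level; peak minus minimum fluorescence divided by baseline after agonist addition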
HEK293 Ca flux: activity in parental HEK293 cells lacking MrgX1 | fluorescence ratio F(max-min)/F0 at 10 µM | shares compounds with MrgX1 antagonist | 4,000 compounds, 2% hits | AID 624111 | Fluo-4 calcium fluorescence, FDSS;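 active = duplicate-averaged calcium fluorescence ratio at least three times the standard deviation of buffer wells, a nonspecific response in parental cells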
HEK293 Ca counter: MrgX1 allosteric activator counter-screen hit in parental HEK293 cells | shares compounds with MrgX1 antagonist | parental HEK293 calcium flux, Fluo-4 fluorescence ratio; hits give high values | fluorescence ratio F(max-min)/F0 at 10 µM | 4,000 compounds, 0.4% hits | AID 624114;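 active = calcium fluorescence ratio, averaged over duplicates, at least 3 SD of the buffer-well ratio, meaning a nonspecific response in receptor-free cells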;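 note: untransfected parental HEK293 lacking MrgX1 used as counterscreen for MrgX1 allosteric activators; fluorescence change taken during the second addition on a kinetic imager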
HEK293 Ca cntr2: counter-screen for MrgX1 activators: effect in parental HEK293 cells | shares compounds with MrgX1 antagonist | Fluo-4 calcium fluorescence (FDSS); hits give high values | 4,000 compounds, 8.7% hits | fluorescence ratio F(max-min)/F0 at 10 µM;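 active = calcium fluorescence ratio at least three times the spread of buffer wells, meaning a non-specific response in parental cells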
* = called active by the depositor; i = inactive; / = no result shown; ! = repeats disagree. Only some compounds are listed: those with a hit (about 3.5% of all), similar ones and a draw of the others.

SMILES	RGS4 pot	MrgX1 antagonist	MrgX1 ag	RGS4 block	MrgX1 allo act	MrgX1 ant reconf	HEK293 Ca flux	HEK293 Ca counter	HEK293 Ca cntr2
O=C(Cc1cccs1)N1CCCC(c2nc3c(nnn3Cc3ccc(F)cc3)c(=O)[nH]2)C1 (centres undefined)	i	i	i	i	i	/	/	/	/
Cc1nnc(Oc2ccccc2F)c2ccccc12	i	-6*	i	i	i	85%*	i	i	i
O=C(NCCc1ccco1)C(=O)NCC1CCCN1S(=O)(=O)c1ccccc1 (centres undefined)	-7.3*	-5.1*	i	i	i	i	i	i	i
Cc1ccc(C(CNS(=O)(=O)c2ccccc2)N2CCN(C)CC2)cc1 (centres undefined)	i	-8.1*	i	i	i	i	i	i	i
CCOC(=O)C1=C(CC)Nc2ccccc2N=C1NC(=O)CCNC(C)=O	i	i	i	i	i	/	/	/	/
Cc1cc(C)cc(NC(=O)COC(=O)CCCNC(=O)c2ccc(Cl)cc2)c1	i	-9.7*	i	i	i	77%*	i	i	i
CCOC(=O)COc1cccc2c(=O)n(CC(=O)N3CCCCC3)ccc12	i	i	i	i	i	/	/	/	/
Cn1c(-c2ccc(CN3CCCCC3)o2)nc2ccccc21	i	-5.3*	i	i	i	i	i	i	i
COc1ccc(OC)c(S(=O)(=O)Nc2ccc(CC(=O)O)cc2)c1	i	-9.2*	i	i	i	i	i	i	i
COc1ccc(-c2csc(NC(=O)c3cc(C)oc3C)n2)cc1OC	i	-4.9*	i	i	i	71%*	i	i	i
CCOC(=O)CNC(=S)N(Cc1ccco1)Cc1ccccc1Cl	i	i	i	i	i	/	/	/	/
O=C(NC1CC1)C1CCN(S(=O)(=O)c2cc(Cl)ccc2Cl)CC1	i	-5.4*	i	i	i	i	i	i	i
Cc1ccccc1CC1(CO)CCCN(C(=O)Cc2c(F)ccc(F)c2F)C1 (centres undefined)	i	i	i	i	i	/	/	/	/
CC(C)CC(COCc1ccc(F)cc1)N1CCN(C(=O)c2cccc(C(F)(F)F)c2)CCC1=O (centres undefined)	i	i	i	i	i	/	/	/	/
CC1(C(=O)N/N=C/c2ccccc2)CC1(Cl)Cl (centres undefined)	i	i	i	i	i	/	/	/	/
O=c1[nH]c2cc(Br)cnc2nc1/C=C(\O)c1ccc(F)cc1	i	-7*	i	i	i	75%*	i	i	i
O=C(Nc1ccc(F)cc1)Nc1cc(OCC(F)(F)F)cc(OCC(F)(F)F)c1	i	-6*	i	i	i	62%*	i	i	i
O=C(Nc1ccon1)c1ccc(Cl)s1	i	i	i	i	i	/	/	/	/
O=C(c1cc(-c2ccncc2)nc2ccc(Br)cc12)N1CCN(c2ccccn2)CC1	i	i	i	i	i	/	/	/	/
O=C(O)c1ccc2ncsc2c1	i	-5.6*	i	i	i	68%*	i	i	i
COc1ccc(N2CC(O)(c3ccc(F)cc3)[N+]3=C2CCCC3)cc1 (centres undefined)	i	i	i	i	i	/	/	/	/
CCOC(=O)N1CCN(CC(=O)N2c3ccccc3Sc3ccccc32)CC1	i	i	i	i	i	/	/	/	/
Cc1nn(C)cc1CN(C)C(=O)c1cc(-c2ccccc2)nc2ccc(Br)cc12	i	i	i	i	i	/	/	/	/
CCN(C(=O)COc1ncnc2ccc(Br)cc12)C1CCS(=O)(=O)C1 (centres undefined)	i	-5.7*	i	i	i	i	i	i	i
COc1cc(C2CC(c3cccnc3)=NN2c2ccc(F)cc2)cc(OC)c1OC (centres undefined)	i	i	i	i	i	/	/	/	/
SMILES	RGS4 pot	MrgX1 antagonist	MrgX1 ag	RGS4 block	MrgX1 allo act	MrgX1 ant reconf	HEK293 Ca flux	HEK293 Ca counter	HEK293 Ca cntr2
CC(Cc1cccs1)NC(=S)Nc1ccc(Cl)c(Cl)c1 (centres undefined)	i	-6.8*	i	i	i	i	i	i	i
Cc1ccc(C(=O)NC2CCN(CC(=O)NC3CCC(C)CC3)CC2)cc1 (centres undefined)	i	i	i	i	i	/	/	/	/
CCN1C(=O)c2cccc3c(S(=O)(=O)Nc4ccccc4)ccc1c23	i	-6.9*	i	i	i	i	i	i	i
COc1cc(CCC(=O)N2CC(C)OC(C)C2)cc(OC)c1OC (centres undefined)	i	i	i	i	i	/	/	/	/
COc1ccc(OCC(=O)Nc2cccc(C(C)=O)c2)cc1	i	-6.3*	i	i	i	i	i	i	i
CCc1sc(NC(=O)COC)nc1-c1ccccc1	i	-4.6*	i	i	i	i	i	i	i
Cc1occc1C(=O)Nc1sc2c(c1C(N)=O)CCCCC2	i	-6.5*	i	i	i	i	i	i	i
CCOC(=O)c1cnc(-n2nc(C)cc2C)nc1NC1CCCCC1	i	-4.9*	i	i	i	67%*	i	i	i
COc1cccc(CNC(=O)CCCNC(=O)c2ccc(Cl)cc2)c1	i	i	i	i	i	/	/	/	/
O=C(COC(=O)COc1ccccc1)NCCc1ccccc1	i	-5.2*	i	i	i	i	i	i	i
CN(C)S(=O)(=O)c1ccc(C(=O)/C=C/c2cccnc2)cc1	i	i	i	i	i	/	/	/	/
CNC(=O)CSc1nnc(-c2cccnc2)n1-c1ccc(C)cc1	i	-5.6*	i	i	i	i	i	i	i
CC(C)n1c(O)c(N=NC(=O)Cn2ccc(C(F)(F)F)n2)c2ccccc21	i	i	i	i	i	/	/	/	/
O=C(c1cnc2n(c1=O)CCS2)N1CCc2ccccc21	i	i	i	i	i	/	/	/	/

Bioassay records as filed in PubChem BioAssay.
